Drawing on PubChem BioAssay, this text covers activation and inhibition for 63 molecules.

For test [1], the system named is DAF-12 nuclear receptor (Heterodera glycines), GAL4-LBD fusion. Briefly: H. glycines DAF-12 receptor agonists, confirmation, cell-based, luminescence, HEK293, GAL4-LBD fusion (AID 743050).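 Also: 0% = DMSO low control and 100% = 2 mM sodium butyrate high control.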 Conditions: HEK293 GAL4-hgDAF12 luciferase reporter, agonist mode; at 6.8 µM; active compounds read high; percent of butyrate response. Background: Reporter assays use an easily measured gene product as a stand-in for the process of interest.

The target of test [2] is Oxysterols receptor LXR-beta (Homo sapiens) (UniProt P55055). Briefly: LXR agonists, Gal4 luciferase reporter, confirmation, counter-screen for hgDAF-12 agonist project, cell-based, luminescence, HEK293, H. glycines campaign (AID 743051;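 active = mean activation of the triplicate above a set limit carried over from the primary screen, none filed active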). Conditions: 24 h, at 6.8 µM, active compounds read high. In a few lines: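 test system = Gal4-LXR luciferase reporter HEK293 cells | times = 3 h cell plating, then 24 h compound exposure at 37 °C | signal = luciferase luminescence | benchmarks = DMSO low control, 0.68% final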
Chain of Oxysterols receptor LXR-beta (Homo sapiens) (P55055 whole entry, looked up, the tested form may be a part): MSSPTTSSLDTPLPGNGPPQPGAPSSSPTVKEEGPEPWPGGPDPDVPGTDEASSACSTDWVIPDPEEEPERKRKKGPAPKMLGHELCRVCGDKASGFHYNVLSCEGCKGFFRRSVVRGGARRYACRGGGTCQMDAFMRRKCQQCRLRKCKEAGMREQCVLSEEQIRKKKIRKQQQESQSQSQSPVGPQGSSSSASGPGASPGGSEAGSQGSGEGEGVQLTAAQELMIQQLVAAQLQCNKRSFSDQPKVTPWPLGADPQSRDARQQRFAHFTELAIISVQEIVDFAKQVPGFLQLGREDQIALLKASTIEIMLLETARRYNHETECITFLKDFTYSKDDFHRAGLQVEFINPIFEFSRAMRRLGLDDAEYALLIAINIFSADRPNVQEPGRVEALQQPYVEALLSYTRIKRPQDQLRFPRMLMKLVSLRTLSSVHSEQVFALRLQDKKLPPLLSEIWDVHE

The target of test [3] is Galanin receptor type 2 (Homo sapiens) (UniProt O43603). Nature of the test: GALR2 antagonists, retest of hits, confirmation, cell-based (AID 866; in the data active = inhibition above about 27%;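 also: cells stimulated with galanin at about its EC80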). Conditions: GALR2-expressing cells, antagonist mode, at 4 µM, active compounds read high.
Chain of Galanin receptor type 2 (Homo sapiens) (O43603 whole entry, looked up): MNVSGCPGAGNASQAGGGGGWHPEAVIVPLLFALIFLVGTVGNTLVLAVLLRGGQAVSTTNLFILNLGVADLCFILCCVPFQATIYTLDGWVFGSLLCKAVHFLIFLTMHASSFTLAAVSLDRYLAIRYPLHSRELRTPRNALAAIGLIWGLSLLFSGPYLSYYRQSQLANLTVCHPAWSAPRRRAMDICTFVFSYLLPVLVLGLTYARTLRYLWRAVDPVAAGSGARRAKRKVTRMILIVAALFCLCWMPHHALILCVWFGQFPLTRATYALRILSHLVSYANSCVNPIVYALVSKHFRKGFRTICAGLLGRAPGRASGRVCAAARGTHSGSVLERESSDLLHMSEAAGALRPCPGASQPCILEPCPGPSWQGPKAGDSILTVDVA
Test [4] is described as follows: inhibitors of NFAT-driven beta-lactamase reporter, confirmation, counter-screen for GALR2 antagonist project, CHO NFAT-bla cells, FRET readout (AID 867;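 active = inhibition above the mean inhibition across tested compounds plus 3 SD, cut at about 27% in these data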;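 also: 0% = 500 nM thapsigargin stimulated wells and 100% = unstimulated BSA only wells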). Conditions: thapsigargin-stimulated, at 4.2 µM, active compounds read high. (In general: Counterscreens check selectivity or assay interference.)

Some of the results follow. Values without a mark were called inactive. Activity calls are given as the source filed them.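 The calls were made as follows, unless noted: active = mean activation over triplicate wells above the hit cutoff derived from the earlier primary screen (cut at about 11% in these data); inactive = the rest.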

Consider `COc1cccc(/C=C/C(=O)Nc2ccc3c(c2)OCCO3)c1`, for which the activation in test [1] was 12.4% (active); in test [2], 0.69%.
As to `CS(=O)(=O)N1CCc2nc(-c3ccccc3)sc2C1`, the activation in test [1] was 10.3%; in test [2], 0.56%.
The matching figures for `Cn1c(-c2ccc(C(=O)c3ccccc3)s2)nc2ccccc21`: 17.6% (active) and 0.88%.
With `Cc1cnc(NC(=O)c2ccccn2)s1`, the values for the activation in test [1] and in test [2] were 15.6% (active) and 0.63%, respectively.
The matching figures for `CC1CCCN(c2ccc(C(=O)NCCc3ccccc3)cn2)C1` (stereo unspecified): 14.6% (active) and 0.64%.
The corresponding values for `N/C(=N\OC(=O)CCC1CCCCC1)c1ccccn1` are 12.3% (active) and 0.49%.
The matching figures for `O=C(Nc1ccc(Cl)c(Cl)c1)c1ccccc1NC(=O)C1CC=CCC1C(=O)O` (stereo unspecified): 10.2% and 0.27%.
`O=C(NC1CCCC1)c1cc(-c2ccccc2)on1`: the activation was 37.1% (active) in test [1] and 0.75% in test [2].
Take `Brc1ccc(C2CC(c3ccccc3)=Nc3ccccc3N2)cc1` (stereo unspecified): the activation in test [1] is 17.4% (active); in test [2] it was 0.65%.
The corresponding values for `C/C(=N\NC(=O)OC(C)(C)C)c1ccc[nH]1` are 13.8% (active) and 0.45%.
The matching figures for `COC(=O)N/N=C/c1cn(CCCOc2ccc(C)cc2)c2ccccc12`: 6.55% and 0.17%.
The matching figures for `CC(=O)Nc1ccc(-c2nc3ccccc3o2)cc1`: 17% (active) and 0.95%.
`O=C(Nc1ncccc1O)c1ccc(S(=O)(=O)N2CCCC2)cc1`: the activation is 14.2% (active) in test [1] and 0.03% in test [2].
The matching figures for `O=C(NC(=S)NC1CCCCC1)c1ccc(Cl)cc1`: 11.3% (active) and 0.45%.
As for `O=C(NN=Cc1ccc2c(c1)CCC2)c1ccccc1O`, the activation in test [1] is 10.4%; in test [2], 0.3%.
The matching figures for `COc1ccc(NC(=S)N2N=CCC2c2ccccc2)cc1` (stereo unspecified): 13.8% (active) and 0.76%.
The corresponding values for `O=C(NCCCN1CCOCC1)c1cc(-c2ccccc2F)no1` are 11.6% (active) and 0.17%.
The matching figures for `Cc1ccc(C(=O)Nc2ccc(C)c(S(=O)(=O)N(C)C)c2)s1`: 11.2% (active) and 0.45%.
On to `O=C(c1cnn2ccccc12)N1CCc2ccccc21`, for which the activation in test [1] is 13.2% (active); in test [2] it was 0.43%.
The corresponding values for `CC(C)C(=O)Nc1cccc(C(=O)Nc2ccc3c(c2)OCO3)c1` are 14.1% (active) and 0.72%.
Take `O=[N+]([O-])c1cc(S(=O)(=O)N2CCCC2)ccc1NN=C1CCCC1`: the activation in test [1] was -0.65%; in test [2], -0.04%.
For `O=C(Nc1ccc2ccccc2c1[N+](=O)[O-])c1ccccc1`, the activation is 17.7% (active) in test [1] and 0.89% in test [2].
Regarding `c1ccc(CN=C2Nc3ccccc3CS2)nc1`, the activation was 12.9% (active) in test [1] and 0.55% in test [2].
By inhibition is commonly meant how much of the control response was suppressed. As for `O=C(CNC(=O)OCc1ccccc1)Oc1cc2oc(=O)cc(-c3ccccc3)c2cc1Cl`, the inhibition in test [3] is 33.2% (active); in test [4] it was 37% (active).
In the case of `Cc1ccn(-c2cccc(-n3ccc(C)n3)n2)n1`, the values for the activation in test [1] and in test [2] were 15.2% (active) and 0.61%, respectively.
The corresponding values for `O=C(NCCOc1ccccc1)c1ccccc1` are 13.3% (active) and 0.69%.
For `COc1ccc(/C=C/C(=O)Nc2ccc(C34CC5CC(CC(O)(C5)C3)C4)cc2)cc1OC`, the inhibition in test [3] was 43.6% (active); in test [4], 21.4%.
With `Cc1ccc(C(=O)NNc2ncnc3ccccc23)cc1`, the activation in test [1] was 9.47%; in test [2], 0.43%.
For `CC(C)n1c(=O)[nH]c2cc(C(=O)Nc3ccccc3)ccc21`, the activation was 5.08% in test [1] and 0.17% in test [2].
Turning to `COCC(C)NC(=O)c1ccc(Cl)c(Cl)c1` (stereo unspecified), the inhibition in test [3] is 10.6%; in test [4], 4.96%.
For the molecule `O=C(CSC(=S)N1CCCCC1)c1c(F)cccc1F`, the activation was 13.4% (active) in test [1] and 0.64% in test [2].
The matching figures for `COC(=O)c1sc(NC(=O)c2ccc(OC)cc2OC)nc1C`: 7.02% and 1.05%.
The matching figures for `CC(C)(C)c1csc(NC2=NS(=O)(=O)c3ccccc32)n1`: 15.4% (active) and 0.75%.
As to `Cc1cccc(NC(=S)NC(=O)c2ccc(Br)o2)c1`, the activation in test [1] was 11.1% (active); in test [2], 0.48%.
With `CC1C/C(=N/NC(=O)c2cccs2)CC(C)(C)C1` (stereo unspecified), the activation in test [1] was 4.24%; in test [2], 0.21%.
In the case of `CNS(=O)(=O)c1ccc(NC(=O)Nc2ccc3c(c2)OCO3)cc1`, the activation was 13.2% (active) in test [1] and 0.5% in test [2].
With `O=C(NNC(=O)c1ccc(Cl)cc1Cl)c1cccs1`, the activation is 9.02% in test [1] and 0.37% in test [2].
The corresponding values for `COc1ccc(/C=C2/CCCc3ccccc3C2=O)cc1` are 18.7% (active) and 0.78%.
In the case of `Cc1cnc(C(=O)N2CCCC(C(=O)c3ccc(C(F)(F)F)cc3)C2)cn1` (stereo unspecified), the activation is 4.5% in test [1] and 0.17% in test [2].
The corresponding values for `Cc1ccccc1Nc1nc(-c2cccnc2)cs1` are 16.4% (active) and 0.7%.
The matching figures for `O=[N+]([O-])c1ccc2c(c1)Nc1nc3ccccc3nc1N2`: 25.8% (active) and 1.35%.
The matching figures for `CCOc1ccc(OCc2cccc(C(=O)N(CC)CC)c2)cc1`: 19.5% (active) and 0.78%.
Turning to `O=C(CCSc1ccccc1)N1CCN(c2ccccc2F)CC1`, the activation is 14.2% (active) in test [1] and 0.48% in test [2].
As for `O=C(Nc1cccc(O)c1)c1ccc(C(=O)c2ccccc2)o1`, the activation is 12.2% (active) in test [1] and 0.51% in test [2].
In the case of `FC(F)(F)c1cnc(Oc2ccccc2-c2nnc(-c3ccc(Cl)cc3)o2)c(Cl)c1`, the inhibition in test [3] is 3.44%; in test [4], 8.76%.
The corresponding values for `Fc1ccc2[nH]c3c(N4CCN(Cc5ccc6c(c5)OCO6)CC4)ncnc3c2c1` are 50.2% (active) and 24.3%.
The matching figures for `Cc1cc(-c2n[nH]c(=S)n2/N=C/C(Br)=C/c2ccccc2)n[nH]1`: 44.1% (active) and 20.9%.
Turning to `CSc1ccc(/C=N/NC(=O)c2cccc(Cl)c2)cc1`, the results for the activation in test [1] and in test [2] were 14.8% (active) and 0.56%, respectively.
The corresponding values for `O=C(Nn1c(SCc2ccc([N+](=O)[O-])cc2)nc2ccccc2c1=O)c1ccc(F)cc1` are 11% (active) and 0.57%.
On to `CC(C)(C)c1ccc(/C=C/C(=O)Nc2ncccn2)cc1`, for which the activation is 14.8% (active) in test [1] and 0.79% in test [2].
Consider `CC(=O)c1cc(C#N)c(SCC(=O)C(C)(C)C)nc1C`, for which the activation was 14.8% (active) in test [1] and 0.48% in test [2].
For `Cc1ccc2nc(-c3ccc(SCC(=O)Nc4cc(C)on4)nc3)[nH]c2c1`, the activation in test [1] is 15.6% (active); in test [2], 0.54%.
As to `S=C(c1ccc(-c2ccccc2)o1)N1CCCCC1`, the activation in test [1] is 16.1% (active); in test [2], 0.73%.
The corresponding values for `Cc1ccc(NC(=O)c2sccc2C)cc1[N+](=O)[O-]` are 11% (active) and 0.43%.
Consider `Oc1cccc2cc(-c3ccncc3)cnc12`, for which the activation in test [1] was 5.92%; in test [2] it was 0.18%.
The corresponding values for `Cc1cccc(N(CC(=O)Nc2ccc(-c3nc4ccc(C)cc4s3)cc2)S(C)(=O)=O)c1` are 19.8% (active) and 0.65%.
Regarding `COc1ccc(-c2cn3ccsc3n2)cc1`, the activation in test [1] is 16.3% (active); in test [2], 0.84%.
With `COc1ccc(Nc2ccc3ccccc3c2)cc1`, the activation in test [1] is 13% (active); in test [2] it was 0.53%.
With `Cc1cc(O)c(NC(=O)c2ccc(C)c([N+](=O)[O-])c2)cc1C`, the results for the activation in test [1] and in test [2] were 10% and 0.55%, respectively.
In the case of `O=C(/C=C/Sc1ncn[nH]1)c1ccc(Cl)cc1`, the inhibition in test [3] is 50.7% (active); in test [4], 17%.
In the case of `COc1ccc(C(=O)O/N=C(\N)c2ccccn2)cc1[N+](=O)[O-]`, the activation in test [1] is 15% (active); in test [2], 0.59%.
Turning to `c1ccc(-c2nnc(SCc3nc4ccccc4[nH]3)o2)cc1`, the inhibition is 13.7% in test [3] and 5.82% in test [4].
Regarding `COc1ccc(C)cc1NC(=O)c1[nH]c(C)c(C(C)=O)c1C`, the figures for the inhibition in test [3] and in test [4] were 22.8% and 4.72%, respectively.
